From PubChem BioAssay
Sampled rows, rich in hits. Any-hit rate of the full collection: about 2.3%.
SUMO1 PPI mod – modulators of human SUMO1-mediated protein-protein interactions; SUMO1 binding to a labelled peptide, TR-FRET, 1 h; 0.33% of 360,000 active; inhibition, % at 20 µM; AID 602429; P63165; in the data active = inhibition above about 37%
STEP block – blocks human striatal-enriched tyrosine phosphatase; inhibition, % at 20 µM; recombinant STEP, OMFP fluorogenic substrate, fluorescence; P54829; 0.25% of 360,000 active;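 active = inhibition at 20 µM, scaled per plate between control wells, above about 37%, limit read from the data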;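 note: 0% = DMSO with enzyme and substrate and 100% = substrate only without enzyme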
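Assay system: isolated STEP enzyme. Buffer or medium: pH 6.0 Bis-Tris with DTT and Tween 20. Also added: fluorogenic phosphatase substrate OMFP at 25 µM final. Dosing: 20 µM, 1% DMSO. Timing: 20 min reaction, room temperature, in the dark. Measured by: fluorescence intensity, excitation 480 nm, emission 540 nm. Evaluation: normalized % inhibition.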
DNMT1 inh – DNMT1 (human) enzyme inhibition | DNMT1 molecular beacon, Hinp1I cleavage, fluorescence | inhibition (reported as % activation of signal), % at 10 µM | P26358 | 0.83% of 360,000 active; in the data active = inhibition above about 50%
Target sequence (P26358 504-1616 limits assumed): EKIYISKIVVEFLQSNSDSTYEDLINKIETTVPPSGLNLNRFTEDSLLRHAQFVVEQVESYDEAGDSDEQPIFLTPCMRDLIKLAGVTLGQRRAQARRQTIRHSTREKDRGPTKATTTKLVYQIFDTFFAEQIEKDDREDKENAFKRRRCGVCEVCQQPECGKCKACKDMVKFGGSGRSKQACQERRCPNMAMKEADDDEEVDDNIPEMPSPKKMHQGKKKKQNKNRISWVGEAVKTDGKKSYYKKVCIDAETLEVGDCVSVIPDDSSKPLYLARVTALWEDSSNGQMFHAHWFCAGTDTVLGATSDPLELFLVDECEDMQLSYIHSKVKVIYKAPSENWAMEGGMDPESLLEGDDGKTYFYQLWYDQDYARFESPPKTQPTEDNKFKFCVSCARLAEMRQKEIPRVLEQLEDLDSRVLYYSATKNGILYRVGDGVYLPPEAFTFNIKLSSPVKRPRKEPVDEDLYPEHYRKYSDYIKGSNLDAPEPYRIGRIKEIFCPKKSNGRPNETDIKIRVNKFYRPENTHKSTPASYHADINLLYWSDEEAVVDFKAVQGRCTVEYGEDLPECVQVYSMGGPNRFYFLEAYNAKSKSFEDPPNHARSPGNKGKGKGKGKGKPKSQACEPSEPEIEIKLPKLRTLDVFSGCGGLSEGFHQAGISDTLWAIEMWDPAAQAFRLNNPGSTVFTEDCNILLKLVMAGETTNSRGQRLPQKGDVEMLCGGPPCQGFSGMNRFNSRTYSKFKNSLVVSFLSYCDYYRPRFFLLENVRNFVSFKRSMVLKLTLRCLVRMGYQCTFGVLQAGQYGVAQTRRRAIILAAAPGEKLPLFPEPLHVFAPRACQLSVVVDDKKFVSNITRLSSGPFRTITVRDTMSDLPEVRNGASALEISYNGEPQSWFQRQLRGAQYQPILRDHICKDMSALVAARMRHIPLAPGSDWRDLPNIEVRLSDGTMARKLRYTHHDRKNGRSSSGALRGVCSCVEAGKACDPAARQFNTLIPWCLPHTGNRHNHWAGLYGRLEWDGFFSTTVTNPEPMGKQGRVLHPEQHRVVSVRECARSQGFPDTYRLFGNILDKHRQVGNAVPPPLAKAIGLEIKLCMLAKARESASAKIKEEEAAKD
LMPTP block – blocks human LMPTP phosphatase; P24666; recombinant LMPTP-A, OMFP fluorogenic substrate, fluorescence intensity; inhibition, % at 20 µM; 0.22% of 360,000 active;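 active = compounds that cut the enzyme signal by at least half of the control window in the single-dose screen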;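 note: plate controls were DMSO wells with enzyme plus substrate for no effect and substrate without enzyme for full effect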
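Test system – LMPTP-A enzyme · Amount – LMPTP-A at 0.625 nM final in the reaction · Buffer or medium – Bis-Tris pH 6.0, DTT, detergent · Reagent – OMFP 400 µM · Doses – single 20 µM dose · Schedule – reaction 50 min, room temperature, dark · Detection – fluorescence intensity of OMFP turnover product · Evaluation – percent inhibition versus substrate-only and uninhibited controls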
Scp-1 inhibitor – Scp-1 (human) phosphatase inhibition | Q9GZU7 | 0.88% of 340,000 active | Recombinant Scp1, phosphopeptide, malachite green phosphate absorbance | inhibition, % at 20 µM | AID 493091;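 active = inhibition above about 50% at 20 µM, limit read from the data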;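 note: plate controls were DMSO wells with enzyme for no effect and wells lacking enzyme for full effect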
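Test system: SCP-1 phosphatase catalytic domain, residues 76-261 | Compound dosing: One concentration, 20 µM, with 1.0% DMSO | Schedule: 45 min room-temperature reaction, 5 min colour, 30 min stabiliser | Detection: Absorbance at 630 nm | Read-out basis: % inhibition of SCP-1 phosphate liberation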
Rpn11 block – Rpn11 (human) deubiquitinase inhibition. O00487. human 26S proteasome, Ub4-pepOG fluorescence polarization; 20S core pre-blocked with epoxomicin. inhibition, % at 20 µM. 0.59% of 360,000 active;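 active = inhibition at 20 µM, scaled to each plate's controls, above about 33%, limit read from the data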
DNMT1 interf DR – beacon fluorescence artifact, dose response counter-screen. shares compounds with DNMT1 inh. molecular beacon fluorescence, spectral interference counter-screen. IC50, µM. 200 tested, under 10 active. AID 602382; call rule not given here
DNMT1 confirm – confirmation of human DNMT1 inhibitors. 8% of 2,300 active. DNMT1 molecular beacon HinP1I cleavage, fluorescence. shares compounds with DNMT1 inh. AID 602385. inhibition, % at 10 µM;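 active = average inhibition of at least 30% in the single-concentration confirmation test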
Beacon interf – shows spectral interference in the DNMT1 beacon assay. shares compounds with DNMT1 inh. DNMT1 molecular beacon spectral interference counterscreen, fluorescence 485/520. activation (fluorescence interference), % at 10 µM. 1% of 2,300 active;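 active = activation of at least 30% at 10 µM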;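 note: DNMT1 catalytic domain with a HinP1I cleavage step and a FAM/dabcyl DNA beacon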
An asterisk follows results filed as active; · = no result shown.

SMILES | SUMO1 PPI mod | STEP block | DNMT1 inh | LMPTP block | Scp-1 inhibitor | Rpn11 block | DNMT1 confirm | Beacon interf | others
Cc1cc(C)c(NC(=O)CS(=O)CC(=O)N2CCN(c3cccc(C)c3C)CC2)c(C)c1 (stereo unspecified) | -3 | -1 | -1 | 0 | 8 | 0 | · | ·
Cc1ccc(S(=O)(=O)N2CCCC2CNC(=O)C(=O)Nc2ccc(F)cc2)cc1 (stereo unspecified) | 0 | 0 | 54* | 1 | -2 | 4 | 2 | 4
N#Cc1c(N)n(CCc2ccc(F)cc2)c2nc3ccccc3nc12 | 30 | -2 | 71* | 8 | 6 | 17 | 0 | 3
O=C(O)CN1C(=O)/C(=C\c2cc(Br)ccc2OCc2ccc(Cl)cc2)SC1=S | 61* | 16 | 61* | 14 | -7 | 8 | 56* | -9 | DNMT1 interf DR=>99
CS(=O)(=O)Nc1ccc(C(=O)NC2CCCC2)cc1 | -1 | 0 | 80* | -1 | -21 | -5 | 1 | 3
CN(C)CCCNc1ncnc2c1cnn2Cc1ccccc1Cl | -4 | -2 | 2 | -3 | 1 | -10 | · | ·
c1cnc2nc3c4ccccc4c4ccccc4c3nc2c1 | 36 | -2 | 52* | 8 | 13 | 4 | -1 | 0
C[C@@H]1CN([C@H](C)CO)S(=O)(=O)c2ccc(Br)cc2O[C@H]1CN(C)S(C)(=O)=O | 3 | 1 | 4 | -3 | · | -8 | · | ·
CCCN(CC1CC1)c1nc(N)c2c(N)nc(OC)cc2c1C#N | 35 | 3 | 52* | 13 | -4 | 13 | 10 | 7
COc1ccc(NC(=O)c2cc(-c3ccco3)nc3ccccc23)cn1 | -5 | 4 | 49 | 14 | 67* | -10 | 2 | 0
Cc1ccc(/C=C/C(=O)O)cc1S(=O)(=O)Nc1ccc(C(=O)O)cc1 | 11 | -1 | 67* | -1 | -1 | -3 | 2 | 24
CC(/C=C1\SC(=S)N(c2ccc(C(=O)O)cc2)C1=O)=C\c1ccccc1 | 57* | 2 | 110* | 17 | 18 | 4 | 6 | 0
COc1ccc(CCNC(=O)C2CCC(C(C)(C)C)CC2)cc1OC (stereo unspecified) | 7 | 0 | -2 | 0 | -5 | -6 | · | ·
Cc1n[nH]c(C)c1S(=O)(=O)N(C)Cc1ccco1 | 4 | -1 | 8 | -2 | 3 | 6 | · | ·
CCOc1ccccc1NC(=O)NCc1ccco1 | -1 | 1 | 2 | -2 | 6 | -1 | · | ·
Cc1c(CCC(=O)O)c(=O)oc2cc3oc4c(c3cc12)CCCC4 | 14 | -1 | 91* | 0 | -1 | -4 | 1 | 3
CCN1CCN(S(=O)(=O)c2ccc(Cl)c(C(=O)NCCc3ccccc3)c2)CC1 | -82 | -2 | -14 | -9 | -9 | -1 | · | ·
Cc1ccc(N=C2NC(=O)/C(=C/C=C/c3ccco3)S2)cc1 | 11 | 6 | 87* | 6 | 34 | 13 | 2 | 4
COc1ccc(-c2coc3c(C)c4oc(=O)c(CC(=O)O)c(C)c4cc23)cc1 | 19 | 1 | 0 | 1 | -3 | 1 | · | ·
COc1cccc(NC(=S)NCCC(c2ccccc2)c2ccccc2)c1 | 1 | 1 | 56* | 5 | -7 | 5 | 9 | 9
COc1ccccc1NC(=S)N=Nc1c(O)[nH]c2ccc(Br)cc12 | 1 | -3 | 89* | 3 | -2 | 8 | 3 | -3
O=C(C[C@H]1C/C=C\C[C@@H](Cc2ccc(F)cc2)C(=O)O[C@H](c2ccccc2)CNC1=O)N[C@@H](CO)Cc1ccccc1 | 0 | 0 | 85* | 1 | 0 | -1 | 0 | -6
Cc1n[nH]c(=O)nc1N/N=C/c1ccc(O)c([N+](=O)[O-])c1 | -19 | 2 | 73* | -10 | 7 | 4 | 0 | 1
CCN(C(=O)COC(=O)/C=C/c1ccco1)C1CCCCC1 | -15 | 20 | 75* | 7 | 72* | -1 | 6 | 3
O=C(C(=O)N1CCN(c2ccc(F)cc2)CC1)c1cn(CC(=O)N2CCOCC2)c2ccccc12 | 0 | 0 | 1 | -1 | 1 | -1 | · | ·
SMILES | SUMO1 PPI mod | STEP block | DNMT1 inh | LMPTP block | Scp-1 inhibitor | Rpn11 block | DNMT1 confirm | Beacon interf | others
COc1ccc(NC(=O)CSc2nc3c(cc2C#N)CN(C)CC3)cc1 | -8 | 3 | 71* | 21 | 6 | 7 | 3 | 5
CC1(C)OC(=O)C2=C(C[C@@H](CCC(F)(F)F)O[C@H]2c2ccc(F)cc2)O1 | 5 | -3 | -1 | -1 | · | 3 | · | ·
CC(=O)NC(Cc1c[nH]c2ccccc12)C(=O)NCc1ccco1 (stereo unspecified) | 6 | 1 | 2 | -1 | -1 | 3 | · | ·
COc1cccc2cc(C(=O)Nc3cc(Cl)ccc3N3CCOCC3)c(=O)oc12 | 2 | 3 | 55* | 1 | -6 | 5 | 3 | 5
Cc1ccnc(NC(=O)COC(=O)C23CC4CC(CC(C4)C2)C3)n1 | 14 | 4 | 70* | 1 | 16 | -2 | 11 | 1
CN(C(=O)COc1ccc(Oc2ccccc2)cc1)C1CCS(=O)(=O)C1 (stereo unspecified) | 2 | 1 | 1 | 1 | -2 | 2 | · | ·
CC(C)OCCCNC(=O)CN1C(=O)CSc2ccc(S(=O)(=O)N3CCCCC3)cc21 | 9 | -2 | 69* | -2 | -1 | -4 | 8 | -2
CCOc1ccccc1NC(=O)CSc1nnc(CNC(=O)c2c(F)cccc2Cl)o1 | -3 | -3 | -1 | -1 | -8 | 0 | · | ·
CCOc1ccc(NC(=S)NC(=O)/C=C/c2ccc(C)cc2)c([N+](=O)[O-])c1 | -5 | 2 | 53* | 1 | -11 | 3 | 2 | -4
